Experimental data taken from PubChem BioAssay AID588785 (The Scripps Research Institute Molecular Screening Center, 2011).
Activity calls are given as the source filed them.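 Rule for the calls: active = spectra count ratio compound/DMSO 0.5 or lower for pPAFAH, with at most one off-target serine hydrolase also that low; inactive = ratio above 0.5 for pPAFAH, or two-plus off-targets hit.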

Assays:
Experiment in all cases: serine hydrolase selectivity in brain membranes, late-stage follow-up, selectivity assay for pPAFAH inhibitor project, biochemical, LC-MS/MS, mouse brain membrane proteome (AID 588785)
Bat5 = settings: ABPP-MudPIT FP-biotin spectral counts, at 1 µM, active compounds read low
In short: (§1)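 Test system: mouse brain membrane proteome; amount: proteome at 1 mg/mL protein; detection: ABPP-MudPIT LC-MS/MS spectral counting; replication: 3–4 biological replicates; schedule: 30 min 37 °C compound, 2 h 25 °C probe; measure: Compound/DMSO spectral-count ratio per protein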

[1] = molecular target: Monoacylglycerol lipase ABHD6 (Mus musculus) (UniProt Q8R2Y0); settings: ABPP-MudPIT FP-biotin spectral counts, at 1 µM, active compounds read low
Chain of Monoacylglycerol lipase ABHD6 (Mus musculus) (Q8R2Y0 whole entry, looked up): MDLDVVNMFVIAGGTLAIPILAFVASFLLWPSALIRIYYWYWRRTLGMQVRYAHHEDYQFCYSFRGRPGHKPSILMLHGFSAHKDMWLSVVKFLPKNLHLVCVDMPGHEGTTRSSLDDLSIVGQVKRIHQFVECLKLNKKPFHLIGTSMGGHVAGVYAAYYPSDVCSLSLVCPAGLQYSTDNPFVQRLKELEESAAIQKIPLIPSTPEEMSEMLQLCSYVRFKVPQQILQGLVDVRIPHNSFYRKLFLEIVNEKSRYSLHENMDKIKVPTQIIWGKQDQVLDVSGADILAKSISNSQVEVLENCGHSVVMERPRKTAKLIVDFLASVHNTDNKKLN
In short: as §1

[2] = molecular target: Acyl-protein thioesterase 1 (Mus musculus) (UniProt P97823); settings: ABPP-MudPIT FP-biotin spectral counts, Lypla1, at 1 µM, active compounds read low
Chain of Acyl-protein thioesterase 1 (Mus musculus) (P97823 whole entry, looked up): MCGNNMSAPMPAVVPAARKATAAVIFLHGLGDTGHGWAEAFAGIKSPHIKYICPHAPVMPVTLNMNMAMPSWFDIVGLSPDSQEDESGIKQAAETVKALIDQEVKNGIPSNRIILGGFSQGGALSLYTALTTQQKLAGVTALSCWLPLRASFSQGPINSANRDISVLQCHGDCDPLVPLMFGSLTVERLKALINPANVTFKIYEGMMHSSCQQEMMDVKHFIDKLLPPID
In short: as §1

Magl = settings: ABPP-MudPIT FP-biotin spectral counts, at 1 µM, active compounds read low
In short: as §1

Acot1 = settings: ABPP-MudPIT FP-biotin spectral counts, at 1 µM, active compounds read low
In short: as §1

Pme1 = settings: ABPP-MudPIT FP-biotin spectral counts, at 1 µM, active compounds read low
In short: as §1

Nceh1 = settings: ABPP-MudPIT FP-biotin spectral counts, at 1 µM, active compounds read low
In short: as §1

Prepl = settings: ABPP-MudPIT FP-biotin spectral counts, at 1 µM, active compounds read low
In short: as §1

Faah = settings: ABPP-MudPIT FP-biotin spectral counts, at 1 µM, active compounds read low
In short: as §1

Lypla2 = settings: ABPP-MudPIT FP-biotin spectral counts, at 1 µM, active compounds read low
In short: as §1

[3] = molecular target: Palmitoyl-protein thioesterase ABHD10, mitochondrial (Mus musculus) (UniProt Q6PE15); settings: ABPP-MudPIT FP-biotin spectral counts, at 1 µM, active compounds read low
Chain of Palmitoyl-protein thioesterase ABHD10, mitochondrial (Mus musculus) (Q6PE15 whole entry, looked up): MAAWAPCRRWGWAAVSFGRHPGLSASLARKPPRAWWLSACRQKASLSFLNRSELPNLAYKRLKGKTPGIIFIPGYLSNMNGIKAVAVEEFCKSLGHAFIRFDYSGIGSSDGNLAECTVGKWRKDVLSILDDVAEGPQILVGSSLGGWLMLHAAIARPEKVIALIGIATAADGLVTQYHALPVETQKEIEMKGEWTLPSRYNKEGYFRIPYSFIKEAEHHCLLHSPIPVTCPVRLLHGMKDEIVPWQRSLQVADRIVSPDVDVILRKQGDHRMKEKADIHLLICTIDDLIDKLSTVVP
In short: as §1

Esd = settings: ABPP-MudPIT FP-biotin spectral counts, at 1 µM, active compounds read low
In short: as §1

Lipe = settings: ABPP-MudPIT FP-biotin spectral counts, at 1 µM, active compounds read low
In short: as §1

Rbbp9 = settings: ABPP-MudPIT FP-biotin spectral counts, at 1 µM, active compounds read low
In short: as §1

Abhd12 = settings: ABPP-MudPIT FP-biotin spectral counts, at 1 µM, active compounds read low
In short: as §1

Parl = settings: ABPP-MudPIT FP-biotin spectral counts, at 1 µM, active compounds read low
In short: as §1

Abhd3 = settings: ABPP-MudPIT FP-biotin spectral counts, at 1 µM, active compounds read low
In short: as §1

Acot3 = settings: ABPP-MudPIT FP-biotin spectral counts, at 1 µM, active compounds read low
In short: as §1

Fam108b1 = settings: ABPP-MudPIT FP-biotin spectral counts, at 1 µM, active compounds read low
In short: as §1

Abhd4 = Abhd4 (UniProt Q8VD66); settings: ABPP-MudPIT FP-biotin spectral counts, at 1 µM, active compounds read low
Chain of Abhd4 (Q8VD66 whole entry, looked up): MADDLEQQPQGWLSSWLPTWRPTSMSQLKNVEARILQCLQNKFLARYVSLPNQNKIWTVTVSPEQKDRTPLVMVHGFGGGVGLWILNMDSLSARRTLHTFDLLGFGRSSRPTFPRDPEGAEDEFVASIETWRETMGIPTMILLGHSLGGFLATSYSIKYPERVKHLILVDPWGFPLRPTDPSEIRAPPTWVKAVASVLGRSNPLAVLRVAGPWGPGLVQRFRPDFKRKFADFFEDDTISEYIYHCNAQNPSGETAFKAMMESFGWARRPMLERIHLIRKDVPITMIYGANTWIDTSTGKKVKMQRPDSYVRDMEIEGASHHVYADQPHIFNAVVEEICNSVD
In short: as §1

Abhd11 = settings: ABPP-MudPIT FP-biotin spectral counts, at 1 µM, active compounds read low
In short: as §1

Lactb = settings: ABPP-MudPIT FP-biotin spectral counts, at 1 µM, active compounds read low
In short: as §1

[4] = molecular target: Platelet-activating factor acetylhydrolase (Mus musculus) (UniProt Q60963); settings: ABPP-MudPIT FP-biotin spectral counts, Pla2g7 (pPAFAH), at 1 µM, active compounds read low
Chain of Platelet-activating factor acetylhydrolase (Mus musculus) (Q60963 whole entry, looked up): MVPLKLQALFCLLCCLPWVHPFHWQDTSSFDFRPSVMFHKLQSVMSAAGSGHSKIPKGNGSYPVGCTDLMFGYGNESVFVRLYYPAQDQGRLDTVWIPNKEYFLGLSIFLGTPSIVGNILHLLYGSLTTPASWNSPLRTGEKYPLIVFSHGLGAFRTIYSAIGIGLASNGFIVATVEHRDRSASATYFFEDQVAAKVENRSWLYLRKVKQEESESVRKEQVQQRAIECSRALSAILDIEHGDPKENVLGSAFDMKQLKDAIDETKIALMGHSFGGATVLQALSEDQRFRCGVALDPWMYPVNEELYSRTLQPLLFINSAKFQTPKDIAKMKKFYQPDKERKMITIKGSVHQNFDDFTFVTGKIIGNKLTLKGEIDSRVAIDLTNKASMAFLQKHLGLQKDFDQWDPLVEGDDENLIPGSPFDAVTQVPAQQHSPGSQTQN
In short: as §1

Dpp8 = settings: ABPP-MudPIT FP-biotin spectral counts, at 1 µM, active compounds read low
In short: as §1

Tpp2 = settings: ABPP-MudPIT FP-biotin spectral counts, at 1 µM, active compounds read low
In short: as §1

Acot7 = settings: ABPP-MudPIT FP-biotin spectral counts, at 1 µM, active compounds read low
In short: as §1

[5] = molecular target: Prolyl endopeptidase (Mus musculus) (UniProt Q9QUR6); settings: ABPP-MudPIT FP-biotin spectral counts, Prep, at 1 µM, active compounds read low
Chain of Prolyl endopeptidase (Mus musculus) (Q9QUR6 whole entry, looked up): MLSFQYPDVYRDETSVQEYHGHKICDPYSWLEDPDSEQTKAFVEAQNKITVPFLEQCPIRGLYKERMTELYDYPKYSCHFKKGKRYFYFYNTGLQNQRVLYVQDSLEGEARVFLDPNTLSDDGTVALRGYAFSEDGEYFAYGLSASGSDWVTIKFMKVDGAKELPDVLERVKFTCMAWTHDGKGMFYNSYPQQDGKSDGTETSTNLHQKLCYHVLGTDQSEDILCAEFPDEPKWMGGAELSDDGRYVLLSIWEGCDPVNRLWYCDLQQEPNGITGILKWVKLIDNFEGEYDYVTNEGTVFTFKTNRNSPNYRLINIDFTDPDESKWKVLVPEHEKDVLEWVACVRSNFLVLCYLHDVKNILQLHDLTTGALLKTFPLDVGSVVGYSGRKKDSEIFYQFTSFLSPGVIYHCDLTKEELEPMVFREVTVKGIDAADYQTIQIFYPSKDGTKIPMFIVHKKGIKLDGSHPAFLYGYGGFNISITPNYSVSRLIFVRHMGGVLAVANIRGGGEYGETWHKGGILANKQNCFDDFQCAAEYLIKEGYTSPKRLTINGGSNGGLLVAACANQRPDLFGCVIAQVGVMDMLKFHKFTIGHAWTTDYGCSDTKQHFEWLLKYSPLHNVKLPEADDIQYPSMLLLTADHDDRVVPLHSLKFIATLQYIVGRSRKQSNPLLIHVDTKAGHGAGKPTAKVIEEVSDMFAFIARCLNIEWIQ
In short: as §1

Prcp = settings: ABPP-MudPIT FP-biotin spectral counts, at 1 µM, active compounds read low
In short: as §1

Es1 = settings: ABPP-MudPIT FP-biotin spectral counts, at 1 µM, active compounds read low
In short: as §1

Pafah1b2 = settings: ABPP-MudPIT FP-biotin spectral counts, at 1 µM, active compounds read low
In short: as §1

Pafah1b3 = settings: ABPP-MudPIT FP-biotin spectral counts, at 1 µM, active compounds read low
In short: as §1

Fam108c1 = settings: ABPP-MudPIT FP-biotin spectral counts, at 1 µM, active compounds read low
In short: as §1

Ache = settings: ABPP-MudPIT FP-biotin spectral counts, at 1 µM, active compounds read low
In short: as §1

Lyplal1 = settings: ABPP-MudPIT FP-biotin spectral counts, at 1 µM, active compounds read low
In short: as §1

Acot2 = settings: ABPP-MudPIT FP-biotin spectral counts, at 1 µM, active compounds read low
In short: as §1

Pnpla6 = settings: ABPP-MudPIT FP-biotin spectral counts, at 1 µM, active compounds read low
In short: as §1

Fasn = settings: ABPP-MudPIT FP-biotin spectral counts, at 1 µM, active compounds read low
In short: as §1

Pla2g15 = settings: ABPP-MudPIT FP-biotin spectral counts, at 1 µM, active compounds read low
In short: as §1

Dpp9 = settings: ABPP-MudPIT FP-biotin spectral counts, at 1 µM, active compounds read low
In short: as §1

Apeh = settings: ABPP-MudPIT FP-biotin spectral counts, at 1 µM, active compounds read low
In short: as §1

Fam108a = settings: ABPP-MudPIT FP-biotin spectral counts, at 1 µM, active compounds read low
In short: as §1

Acot6 = settings: ABPP-MudPIT FP-biotin spectral counts, at 1 µM, active compounds read low
In short: as §1

Pnpla8 = settings: ABPP-MudPIT FP-biotin spectral counts, at 1 µM, active compounds read low
In short: as §1

Measured: spectra count ratio compound/DMSO

Cc1cc(N2CCN(C(=O)Oc3ccc(-c4ccccc4)cn3)CC2)c2ccccc2n1
inactive: Bat5 0.9 | [1] 1.1 | [2] 1.6 | Magl 1.3 | Acot1 1 | Pme1 1.3 | Nceh1 1.1 | Prepl 1.1 | Faah 0.8 | Lypla2 1.7 | [3] 1.5 | Esd 1.2 | Lipe 1.3 | Rbbp9 1.3 | Abhd12 1.1 | Parl 1.1 | Abhd3 1.3 | Acot3 0.8 | Fam108b1 1.1 | Abhd4 1 | Abhd11 1 | Lactb 0.7 | Dpp8 0.9 | Tpp2 1.2 | Acot7 0.7 | [5] 1.2 | Prcp 1 | Pafah1b2 0.8 | Pafah1b3 0.8 | Fam108c1 1 | Ache 0.9 | Lyplal1 1.2 | Acot2 1.4 | Pnpla6 0.8 | Fasn 1 | Pla2g15 0.8 | Dpp9 1.1 | Apeh 0.9 | Fam108a 0.9 | Acot6 1 | Pnpla8 0.9
active: [4] 0.1 | Es1 0
